HUVEC prolif 384: human endothelial cell proliferation inhibition | viability, % at 10 µM (by protocol) | AID 648 | HUVEC proliferation, CellTiter-Glo luminescence, 72 h; active compounds read low | actives 1.1% (n = 86,000);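 active = viability at or below 30%; inactive = viability above 30%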;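 also: 100% = median luminescence of DMSO-only cell control wells on each plate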
Lung fibro prol: blocks proliferation of human lung fibroblasts; actives 1.1% (n = 85,000); LL 47 human lung fibroblast viability, ATP luminescence; active compounds read low; viability, % at 10 µM;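 active = viability at or below 50% in the single dose screen; inactive = viability above 50%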;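 also: compound exposure lasted 72 h before the ATP readout; 100% = median luminescence of untreated cell-only wells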
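Material: human LL 47 lung fibroblast cells; quantity: 1,150 cells/well; medium: IMEM plus 15% FBS; doses: 0.1% DMSO in all compound wells; timing: overnight attachment after seeding, then 72 h compound exposure at 37 °C; detection: CellTiter-Glo luminescence; measure: % viability of median cell-only signal; controls: cell-only wells, no compound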
Jurkat tox 60K: reduces viability or proliferation of Jurkat cells; Jurkat E6.1 viability, ATP luminescence, 48 h; inhibition, % at 4 µM; actives 1.2% (n = 56,000); AID 463;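 active = inhibition above the mean inhibition of all tested compounds plus 3 SD, cut at about 28% in these data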
H69AR growth 86K: growth inhibitors of human H69AR lung tumor cells; H69AR lung tumor viability, ATP luminescence, 72 h; active compounds read low; viability, % at 10 µM; actives 6% (n = 85,000);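 active = viability at or below 40%; inactive = viability above 40%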;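 also: multidrug resistant small cell line overexpressing MRP-1 efflux transporter; 100% = mean luminescence of untreated control wells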
MT1-MMP txn act: activates MT1-MMP transcription; activation factor at 10 µM; AID 750; HT1080 MT1-MMP promoter luciferase reporter, luminescence, overnight; active compounds read high; actives 0.16% (n = 86,000);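 active = activation factor of at least 2 for MT1-MMP transcription at 10 µM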
PTK2B oligo ant: antagonists of human Pyk2 oligomerization | Q14289 | Q293 cells, Pyk2 FERM NanoBiT luminescence; active compounds read low | z-score (the deposit names both 25 µM and 10 µM) | actives 0.83% (n = 99,000) | AID 1347419;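 active = Z-score of -3 or lower, scaled per plate to the spread of control and sample wells; inactive = z-score above -3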;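 also: negative z-score means lost luminescence so less FERM oligomerization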
Target sequence (Q14289 whole entry, looked up): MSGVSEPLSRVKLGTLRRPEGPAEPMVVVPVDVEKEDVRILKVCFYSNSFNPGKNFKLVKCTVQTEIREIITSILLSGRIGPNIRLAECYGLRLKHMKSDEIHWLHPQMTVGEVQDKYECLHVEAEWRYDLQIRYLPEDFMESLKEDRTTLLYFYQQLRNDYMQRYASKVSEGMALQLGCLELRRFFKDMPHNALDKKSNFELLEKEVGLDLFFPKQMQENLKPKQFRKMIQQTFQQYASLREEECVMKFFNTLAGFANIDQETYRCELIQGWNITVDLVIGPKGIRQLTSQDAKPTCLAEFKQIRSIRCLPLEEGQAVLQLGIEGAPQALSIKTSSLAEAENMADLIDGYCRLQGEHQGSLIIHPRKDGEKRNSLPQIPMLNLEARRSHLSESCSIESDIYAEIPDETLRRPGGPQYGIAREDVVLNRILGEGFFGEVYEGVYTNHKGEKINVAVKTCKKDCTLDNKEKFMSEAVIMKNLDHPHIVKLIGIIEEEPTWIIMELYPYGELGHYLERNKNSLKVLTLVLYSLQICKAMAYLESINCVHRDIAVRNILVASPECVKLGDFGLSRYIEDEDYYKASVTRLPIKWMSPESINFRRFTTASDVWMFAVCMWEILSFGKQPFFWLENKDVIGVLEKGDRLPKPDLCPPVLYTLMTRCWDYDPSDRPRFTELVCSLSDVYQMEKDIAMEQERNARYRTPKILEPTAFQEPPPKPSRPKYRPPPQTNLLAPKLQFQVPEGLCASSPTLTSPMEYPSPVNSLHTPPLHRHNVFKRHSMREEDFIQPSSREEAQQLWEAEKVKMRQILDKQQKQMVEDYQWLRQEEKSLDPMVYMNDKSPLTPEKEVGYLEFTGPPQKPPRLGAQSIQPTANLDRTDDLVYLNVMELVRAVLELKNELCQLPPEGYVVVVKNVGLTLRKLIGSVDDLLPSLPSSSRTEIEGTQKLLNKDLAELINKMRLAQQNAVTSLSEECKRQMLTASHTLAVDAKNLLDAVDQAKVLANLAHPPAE
An asterisk follows results filed as active; x = no result given. Hits are enriched below; roughly 5.9% of the tested compounds scored in any of these assays.

SMILES	HUVEC prolif 384	Lung fibro prol	Jurkat tox 60K	H69AR growth 86K	MT1-MMP txn act	PTK2B oligo ant
O=c1oc2ccccc2cc1-c1nnc(-c2cccc(Br)c2)o1	98.7	106.9	-0.3	38.3*	1.2	1.37
O=C(C(c1ccccc1)c1ccccc1)N1CCN(Cc2ccc(Br)cc2)CC1	88.0	77.7	x	36.1*	1.3	-0.27
CC(C)Cn1c(SCC(=O)N2CCN(S(=O)(=O)c3ccccc3)CC2)nc2ccccc21	82.0	95.4	10.8	31.5*	1.2	-0.84
COC(=O)c1ccc(NC(=O)c2cccc(Cl)c2)o1	x	x	x	x	x	0.66
O=c1c(C(c2ccccc2)c2c(O)sc3ccccc3c2=O)c(O)sc2ccccc12	66.7	88.6	x	36.4*	1	0.34
CC(C)CNC(=O)c1cccc(NC(=O)c2ccc(NC(=O)c3ccco3)cc2)c1	75.4	81.8	0.6	28.0*	0.9	-0.61
Cc1cc(NC(=O)CSc2nc3c(sc4ccccc43)c(=O)n2CCCN2CCOCC2)n[nH]1	84.9	38.7*	x	33.3*	1.1	-0.49
COc1ccc(OC)c(N(CC(=O)Nc2cccnc2)S(=O)(=O)c2ccc(C)cc2)c1	49.5	59.1	x	17.8*	1.1	0.44
COc1ccc(N2CCN(Cc3nc(N)nc(Nc4ccc(C)c(Cl)c4)n3)CC2)cc1	64.0	97.6	-2.2	23.0*	1	-0.37
COc1cc(C(=O)NCc2ccc(-c3nc4ccccc4o3)cc2)cc(OC)c1OC	37.9	44.9*	2.1	64.5	1.4	0.09
COc1ccc(NC(=O)CN2CCN(C3c4ccccc4-c4ccccc43)CC2)c(OC)c1	59.7	72.2	8.3	58.5	1.1	-0.21
Cc1nc(N2CCN(Cc3ccc4c(c3)OCO4)CC2)c2oc3ccccc3c2n1	77.1	69.3	x	23.0*	1.3	x
CCOC(=O)C1Cc2cc3c(cc2C1=O)CC(C(=O)OCC)C3=O (centres undefined)	110.5	102.7	1.6	19.8*	1	x
O=C(c1ccc2c(c1)OCCO2)C1CCN(S(=O)(=O)c2ccc(F)cc2)CC1	63.8	83.0	11.5	81.8	1	-2.25
Cc1cc(=O)oc2c1ccc1oc(/C(=N/O)c3ccccc3)c(C)c12	66.2	90.0	1.4	74.9	1.1	-3.69*
O=C(Cn1nc(-c2ccccc2)nc1-c1ccccc1)OC1CCCCC1	111.4	89.8	x	89.5	1.1	-1.87
O=C(/C=C(\O)c1ccc(Cl)cc1)C(=O)NNC(=O)C(O)(c1ccccc1)c1ccccc1	73.2	95.9	x	24.0*	1.3	-0.92
CN(c1ccccc1)S(=O)(=O)c1cc(C(=O)N2CCN(c3ccccn3)CC2)ccc1Cl	82.1	93.1	x	70.8	1.5	-0.92
COc1ccc(C2CC(c3cccs3)=Nc3ccccc3S2)cc1 (centres undefined)	77.1	88.6	x	17.4*	2.1*	-0.27
NS(=O)(=O)c1ccc(CCNC(=O)Nc2ccc(Cl)c(Cl)c2)cc1	67.9	108.6	x	19.4*	1	-0.29
CC(C)(C)NC(=O)CN(C(=O)CS(=O)CC(=O)Nc1ccc(F)cc1)c1ccc(F)c(Cl)c1 (centres undefined)	93.3	96.9	-12.1	97.1	1.2	0.3
CCNC(=O)c1c(C)[nH]c(C(=O)OCC)c1C	98.7	112.4	-2.3	92.8	1.1	0.01
O=C(CSc1nc2sc3c(c2c(=O)n1Cc1ccco1)CCC3)N1CCc2ccccc21	92.7	85.3	-9.4	28.6*	1	x
CCOC(=O)CC1(c2ccccc2)CCOC(C)(C)C1 (centres undefined)	105.0	107.4	x	86.8	1.1	2.14
Cc1nc(N2CCN(C(=O)c3ccc(Cl)cc3)CC2)c(C#N)c2c1COC(C)(C)C2	99.3	94.7	x	37.4*	1	1.69
SMILES	HUVEC prolif 384	Lung fibro prol	Jurkat tox 60K	H69AR growth 86K	MT1-MMP txn act	PTK2B oligo ant
Cc1cccc(N2CCN(C(=O)c3ccncc3)CC2)c1C	65.5	81.5	60.0*	21.4*	1.1	1.41
Cc1ccc2c(c1)C1(OCCO1)C(=O)N2	92.0	98.5	x	81.8	1.1	-0.85
COCCOC(=O)C1=C(C)N=C2SCCC(=O)N2C1c1cc(Br)ccc1OC (centres undefined)	102.1	102.0	-2.9	101.8	1	x
Cc1ccc(NC(=O)/C(=C/c2cccc([N+](=O)[O-])c2)NC(=O)C2CCCCC2)c(C)c1	33.0	9.6*	x	26.7*	1	-0.6
CCOC(=O)c1c(C)n(OCc2ccccc2)c2ccc3c(no[n+]3[O-])c12	86.2	80.9	1.6	44.1	1	-0.38
CCOC(=O)CSC1=C(C#N)C(=O)NC(c2ccc(OC)c(OC)c2)S1 (centres undefined)	73.1	77.1	x	6.6*	1.1	0.43
CCCC1C2CN(C(C)C)CC=C2C(C#N)=C(N)C1(C#N)C#N (centres undefined)	93.5	97.3	-2.0	21.3*	1.1	-0.18
CC(=O)c1cc2c(cc1NS(=O)(=O)c1ccc(C)cc1)OCCO2	60.1	80.6	75.9*	18.5*	1.1	-1.42
O=C(c1ccc(N2C(=O)C3CC=C(Cl)CC3C2=O)cc1)N1CCCCC1 (centres undefined)	96.4	99.1	x	86.6	1.2	0.09
CC(C)(C)NC(=O)c1cccc(NC(=O)c2ccco2)c1	107.1	107.5	x	63.1	1.4	-0.57
Cn1c(=O)c2nc(-c3ccc(Cl)cc3Cl)oc2c2ccccc21	97.0	94.3	-3.9	105.7	1.2	x
O=C(N/N=C1\CCCc2ccccc21)C(O)c1ccccc1 (centres undefined)	x	x	x	x	x	1.13
O=C(c1ccc(F)cc1)C(CCCCCC(CN1CCOCC1)C(=O)c1ccc(F)cc1)CN1CCOCC1 (centres undefined)	55.7	89.0	x	22.6*	0.9	x
COc1ccc(-c2nc3ccccc3c(=O)o2)cc1OC	x	x	x	x	x	0.75
Oc1cccc2ccc(/C=C/c3cccs3)nc12	59.6	14.1*	x	12.0*	1	0
Cc1ccc(N2CCN(C(=O)C3CCN(S(=O)(=O)c4cccc5nsnc45)CC3)CC2C)cc1 (centres undefined)	112.1	94.1	5.1	76.7	1.1	x
O=S(=O)(/C=C/c1ccccc1)n1cnc2ccccc21	83.6	68.5	-5.6	19.5*	1.1	-0.67
COc1ccc(Cn2cc3c(-c4ccc(F)cc4)nnc-3c3cc(OC)c(OC)cc32)cc1	2.3*	2.2*	x	1.3*	x	x
Cc1ccc(-n2nc3c([n+]2[O-])CCc2c-3no[n+]2[O-])cc1	97.5	93.6	4.0	37.7*	1	1
O=c1c2c(nc3c(-c4ccc(Cl)cc4)c[nH]n13)CCCC2	58.4	60.2	5.0	19.8*	1.2	-0.91
OC1(c2cccc(C(F)(F)F)c2)CCN(c2ccc(-c3ccccc3)nn2)CC1	91.9	101.7	x	x	1.4	0.45
CCOC(=O)c1c(C)oc2c1c(C(c1cccnc1)N1CCOCC1)c(O)c1ccccc12 (centres undefined)	x	x	x	x	x	-0.71
COc1ccc(CCn2nnc(-c3ccc(NC(C)=O)c(Cl)c3)n2)cc1	81.7	107.9	x	95.5	1.2	0.11
Cc1cc(N2CCC3(CC2)OCCO3)n2nc(C)c(-c3ccc(Cl)cc3)c2n1	91.2	83.7	x	37.3*	1.4	x
O=C(Nc1cccc(Cl)c1)N1CCN(C/C=C/c2ccccc2)CC1	63.8	88.5	-0.8	84.1	1.2	-0.1
Cc1cc(C)nc(N2CCN(c3nc(C)nc4c3oc3ccccc34)CC2)n1	x	x	x	x	1.1	x
c1ccc(Cn2nnnc2C(c2cccs2)N2CCc3ccccc3C2)cc1 (centres undefined)	76.5	91.1	-2.1	91.6	1.3	-2.39
CNc1nc(Nc2ccc(C(C)=O)cc2)nc(OC(C(F)(F)F)C(F)(F)F)n1	x	x	x	x	x	-3.19*
CC(O)CN=c1cc(-c2ccccc2)oc2ccc(Cl)cc12 (centres undefined)	77.9	69.2	x	28.9*	1.8	-0.97

Screens from PubChem.
